Data as given in the array DNA melting data of Ke et al. (doi:10.1101/2024.01.08.574731).

How the values were obtained:
[1] = folding enthalpy; higher = less favourable; fluorescence melt of hairpins on a sequencing array, two-state fit; settings: sodium 0.088 M
In short: (§1)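 In 50 mM Na-HEPES pH 8.0 containing 25 mM NaCl, hairpins from the library on a sequenced MiSeq flow cell were imaged for Cy3 fluorescence at 2.5 °C steps up to 60 °C, with Cy3 and quencher oligos annealed. After normalisation to pre-quench Cy3 and to control constructs, two-state fits with bootstrapping gave melting temperature and folding enthalpy. Four replicates were combined by inverse-variance weighting, and fitted temperatures were shifted up by 9.35 °C to match UV melts.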

[2] = melting temperature; fluorescence melt of hairpins on a sequencing array, two-state fit, raised by 9.35 °C to match UV melts; settings: sodium 0.088 M
In short: as §1

Row | Sequence | folding enthalpy [1] [kcal/mol] | Tm [2] [°C]
1 | GGATCCCGAAAGGGCTCC (((.(((....))).))) | -26.5 | 51.3
2 | GTGTAGGGAAACCCACAC ((((.((....)).)))) | -24.5 | 45.8
3 | GCTTGTGGAAACATGAGC (((..((....))..))) | -29.4 | 37.7
4 | GTTTTGGGAAACTAGAAC (((.(.(....).).))) | -7.83 | 23.7
5 | GATCATCAATATGATC ((((((....)))))) | -35 | 45
6 | GATCTTCTATAAGATC ((((((....)))))) | -30.3 | 43.5
7 | GATCGGGGAAACCCGGTC ((.((((....)))).)) | -26.8 | 53.8
8 | GACTTGGGAAACTGAGTC ((((..(....)..)))) | -32 | 33.5
9 | GATCCAGAATGGATC ((((((...)))))) | -50.9 | 58.1
10 | GTGAACGAAAGTTTACAC ((((((....)))..))) | -18.6 | 39.6
11 | GATCAACTCTTTGATC ((((((....)))))) | -37.5 | 45.1
12 | GATCCGTACTCGGATC ((((((....)))))) | -37.9 | 58.7
13 | GCCCGGCGAAAGCGCGGC (((..((....))..))) | -16.1 | 61.7
14 | CACCGGAAACGGTG (((((....))))) | -30 | 60.5
15 | GGCCCTCGAAAGAGGCC (((.(((....)))))) | -21.3 | 58.4
16 | GCGTATCGAAAGATGCGC (((.(((....))).))) | -43.8 | 66.3
17 | GTTTACGGAAACGTAAGC (.(((((....))))).) | -22.4 | 41.5
18 | GCGCTGCGAAAGCTGGGC ((.(.((....)).).)) | -24.4 | 62.4
19 | GACACCGGAAACGGCATC ((..(((....)))..)) | -9.17 | 25.4
20 | GCCTTGCGAAAGCTAGGC ((((.((....)).)))) | -44.4 | 67.2
21 | GTGACCGGAAACGACCAC (((..((....))..))) | -21.2 | 30.4
22 | GACCACGAAAGTGGAGTC ((((((....)))..))) | -11.5 | 38.4
23 | GATCTCCCGCGAGATC ((((((....)))))) | -32.3 | 52.7

Row | Sequence | folding enthalpy [1] [kcal/mol] | Tm [2] [°C]
24 | GCGTATTAACGC ((((....)))) | -22.1 | 53.8
25 | GCATTTGAAAAAATGC ((((((....)))))) | -30.9 | 52.8
26 | GTCATGCGAAAGCAGAC (((.(((....)))))) | -22.4 | 49.8
27 | GTGATTGCGAAAGCACAC (((..(((....)))))) | -14.4 | 38.1
28 | GCATGGCGAAAGCCGAGC ((..(((....)))..)) | -17.1 | 55.7
29 | GGACAAGGAAACTTGTCC (((((((....))))))) | -45 | 61
30 | GTTGACGAAAGTCACAAC ((((((....)))..))) | -9.62 | 36.2
31 | CGTACGAAAGTACG (((((....))))) | -26.7 | 68.9
32 | CGCGGACGCCTCCGCG ((((((....)))))) | -32 | 68.8
33 | CGAGAGCGGAAACGCTCG (((..(((....)))))) | -18.5 | 58.4
34 | GTTCCAGGAAACTGGAAC (((((((....))))))) | -42.2 | 60.4
35 | GGTCCTCGAAAGAGTACC (((.(((....))).))) | -31.1 | 43.4
36 | GGCGGTGGAAACACCGTC (.(((((....))))).) | -23.9 | 65.8
37 | GCCAAGCGAAAGCATTGC ((.(.((....)).).)) | -11.2 | 32.5
38 | GCGCCAGGAAACCAGCGC ((((..(....)..)))) | -26.4 | 51.4
39 | GATCTCACCGAGATC ((((((...)))))) | -36.5 | 55.2
40 | GAGTTCCCGAAAGGGCTC (((..(((....)))))) | -18.3 | 34.1
41 | GCGTAGCGAAAGCCGCGC (((..((....))..))) | -16.2 | 61.6
42 | GTTCCGCGAAAGCGCAAC (((.(((....))).))) | -13.3 | 38.4
43 | GTATCAGAAATGATAC ((((((....)))))) | -31.6 | 45.6
44 | GATCCTATGAGGATC ((((((...)))))) | -34.7 | 53.7
45 | GCGACAGGAAACTATCGC ((((.((....)).)))) | -31.9 | 43.7
46 | GTACGCGAAAGCGATTAC ((((((....)))..))) | -11.2 | 29.7

Row | Sequence | folding enthalpy [1] [kcal/mol] | Tm [2] [°C]
47 | GTTGCGGGAAACCGTGAC ((..(((....)))..)) | -20.2 | 45.2
48 | GCAAGCGAAAGCTGGTGC ((((((....)))..))) | -20.9 | 47.6
49 | GATTAGGGAAACCTAGTC ((.((((....)))).)) | -25.4 | 33.7
50 | GAATTGCGAAAGCATTTC (((.(((....))).))) | -21.7 | 44.8
51 | GTACGGAAACGTAC (((((....))))) | -32.4 | 53.7
52 | GGTTCACGAAAGTGGACC (((.(((....))).))) | -38 | 63
53 | GACGAGGGAAACCCCGTC ((((.((....)).)))) | -31.4 | 51
54 | GTGTACGGAAACATACAC (((((.(....).))))) | -26 | 36.1
55 | GTGAATGAAAATTCAC ((((((....)))))) | -29.8 | 52.3
56 | GCCGACGAAAGTCATGGC ((((((....)))..))) | -34.5 | 51.6
57 | GTACACGAAAGTGAATAC ((((((....)))..))) | -10.6 | 28.6
58 | GCACAAGCGAAAGCTTGC (((..(((....)))))) | -7.33 | 37.8
59 | GATCTTCTACAAGATC ((((((....)))))) | -30.3 | 41.9
60 | GGATCTCGAAAGAGTTCC (((.(((....))).))) | -27.5 | 46.1
61 | GGCCTCACGAAAGTGGCC (((..(((....)))))) | -21.9 | 53.7
62 | GGATACTCGAAAGAGTCC (((..(((....)))))) | -11.7 | 32.6
63 | AAACAGAAATGTTT (((((....))))) | -11.4 | 25.3
64 | GACCCCGGAAACAGGGTC (((((.(....).))))) | -29.5 | 48.8
65 | GGAGTAGGAAACCACTCC (((((.(....).))))) | -28.3 | 42.6
66 | GCCGTTGCGAAAGCAGGC (((..(((....)))))) | -31.7 | 62.3
67 | GGGGCCGAAAGGCCACCC ((((((....)))..))) | -10.1 | 60
68 | GTGAACGAAAGTTTCAC ((((((....))).))) | -22 | 47.9
69 | GCCTCTGGAAACAGGGGC (((.(((....))).))) | -45.3 | 57.4

Row | Sequence | folding enthalpy [1] [kcal/mol] | Tm [2] [°C]
70 | GACAGTGGAAACATTGTC ((((.((....)).)))) | -32.4 | 43
71 | GCGATAGGAAACCATCGC (((((.(....).))))) | -34.5 | 50.1
72 | GTATGCGGAAACGCACAC ((.((((....)))).)) | -15.4 | 40
73 | GGGGTCGGAAACAACCCC (((((.(....).))))) | -31.7 | 48.3
74 | GTCTGAGGAAACTCAAAC ((.((((....)))).)) | -11.3 | 24.5
75 | GCTGACGAAAGTCCAAGC ((((((....)))..))) | -16.5 | 43.5
76 | GGGACTGGAAACGGTCTC (.(((.(....).))).) | -23.1 | 37.4
77 | GCTTCACGAAAGTGAGC (((.(((....)))))) | -17.8 | 51
78 | TATGCGAAAGCATA (((((....))))) | -13.6 | 60.1
79 | GCGCACGAAAGTGTACGC ((((((....)))..))) | -23.8 | 53.5
80 | GATCTGGGGCAGATC ((((((...)))))) | -29.4 | 46.5
81 | CTGTTGAAAAACAG (((((....))))) | -23.7 | 42.3
82 | GCTTTCGAAAGAAGGAGC ((((((....)))..))) | -17.8 | 31.5
83 | GGTCCTCGAAAGAGCACC (((.(((....))).))) | -27.1 | 38.5
84 | GTTCGAGAAATCGAAC ((((((....)))))) | -39.8 | 54.9
85 | GCTTATGGAAACACAAGC ((((.((....)).)))) | -26.2 | 33.2
86 | GCCTTTGGAAACGAAGGC (((((.(....).))))) | -35.4 | 51.6
87 | GCTGAGCCGAAAGGCAGC (((..(((....)))))) | -15.2 | 51.7
88 | GTGTTGGGAAACTAGCAC (((.(.(....).).))) | -15.6 | 31.8
89 | GATGCAGGAAACTGTGTC ((..(((....)))..)) | -27.1 | 35.5
90 | GATGGCCGAAAGGCTATC (((.(((....))).))) | -27.8 | 57.5
91 | GATCACTCCAGTGATC ((((((....)))))) | -30.5 | 58.4
92 | GAAACGGGAAACCGTTTC (((((((....))))))) | -50.9 | 60.3
